From ChEMBL document CHEMBL1240504, “Synthesis of substituted thieno[2,3-d]pyrimidine-2,4-dithiones and their S-glycoside analogues as potential antiviral and antibacterial agents” (Eur J Med Chem, 2010)
Values after ≈ are worked out from the molar mass of the structure shown.

Tests used:
CCRF-CEM = assay: Cytotoxicity against […] human CEM cells after 6 days by XTT assay; format: cell-based; conditions: 144 h
Summary of the method: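 Uninfected CEM cultures given serial compound dilutions (DMSO, 1:200 final dilution). Incubated 6 days at 37 °C, 5% CO2, then read by XTT formazan. IC50 is the molar concentration causing 50% inhibition of cell growth.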

Pseudomonas putida [1] = assay: Antibacterial activity against ampicillin-resistant Pseudomonas putida MTCC 1072 at 64 mg/ml after 16 hrs by disk diffusion test; format: functional; parameters: dose or concentration left out as unconfirmed; conditions: MTCC 1072, 16 h, read-out: IZ
Staphylococcus aureus [2] = assay: Antibacterial activity against Staphylococcus aureus MTCC 1144 after 12 to 16 hrs by turbidity assay; format: functional
Summary of the method: (§1)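 Broth dilution MIC in LB broth. Tubes inoculated, incubated 12–16 h and scored by eye for turbidity (growth) versus clear (no growth).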

Pseudomonas putida [3] = assay: Antibacterial activity against ampicillin-resistant Pseudomonas putida MTCC 1072 after 12 to 16 hrs by turbidity assay; format: functional; summary of the method: as §1
Vero = assay: Cytotoxicity against african green monkey Vero cells assessed as loss of monolayer present around the plaques; format: cell-based; conditions: Chlorocebus sabaeus
Summary of the method: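 Vero monolayers in serial-dilution trays with HSV-1, run in triplicate, 6 h at 37 °C, 5% CO2. Cells fixed with 3.7% formaldehyde and examined visually. IC50 is the concentration giving about 50% loss of the monolayer around HSV-1 plaques.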

Human alphaherpesvirus 1 [4] = assay: Antiviral activity against HSV1 infected in african green monkey Vero cells after 6 hrs by plaque reduction assay; format: functional; parameters: scale not given: the % may be the effect or the level left
Summary of the method: (§2)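 Modified plaque reduction in 96-well trays with no thickening overlay. Compounds dissolved in DMSO and diluted into medium, then serially diluted and added in triplicate to confluent Vero monolayers. Titred HSV-1 added in medium with 10% calf serum. Incubated 6 h at 37 °C, 5% CO2. Cells fixed with 3.7% formaldehyde and examined visually. The end-point concentration was taken from the dilution series.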

Escherichia coli [5] = assay: Antibacterial activity against Escherichia coli MTCC 41 at 64 mg/ml after 16 hrs by disk diffusion test; format: functional; parameters: dose or concentration left out as unconfirmed; conditions: MTCC 41, 16 h, read-out: IZ
Pseudomonas putida [6] = assay: Antibacterial activity against ampicillin-resistant Pseudomonas putida MTCC 1072 at 128 mg/ml after 16 hrs by disk diffusion test; format: functional; parameters: dose or concentration left out as unconfirmed; conditions: MTCC 1072, 16 h, read-out: IZ
Staphylococcus aureus [7] = assay: Antibacterial activity against Staphylococcus aureus MTCC 1144 at 128 mg/ml after 16 hrs by disk diffusion test; format: functional; parameters: dose or concentration left out as unconfirmed; conditions: MTCC 1144, 16 h, read-out: IZ
Escherichia coli [8] = assay: Antibacterial activity against Escherichia coli MTCC 41 at 128 mg/ml after 16 hrs by disk diffusion test; format: functional; parameters: dose or concentration left out as unconfirmed; conditions: MTCC 41, 16 h, read-out: IZ
Staphylococcus aureus [9] = assay: Antibacterial activity against Staphylococcus aureus MTCC 1144 at 64 mg/ml after 16 hrs by disk diffusion test; format: functional; conditions: MTCC 1144, 16 h, read-out: IZ
Summary of the method: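 Disk diffusion (zone of inhibition). Bacterial isolate spread evenly over an agar plate. A filter disk carrying a known amount of compound was placed on the surface and the compound left to diffuse. The inhibition zone in the lawn was read after 16 h incubation.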

[10] = Therapeutic index, ratio of IC50 for human CEM cells to EC50 for HIV1; format: cell-based, CCRF-CEM; conditions: read-out: Ratio IC50/EC50
Summary of the method: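 CEM T4 lymphocytes, with or without HIV-1, were incubated with serially diluted compounds (DMSO solution diluted 1:100 in medium; 1:200 final dilution after cells and virus were added) at 37 °C in 5% CO2 for 6 days. Controls were untreated and AZT-treated. Read-out was XTT formazan, measured spectrophotometrically plus microscopy. EC50 is 50% protection from cytopathic effect; IC50 is 50% growth inhibition in uninfected cultures.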

[11] = system: Human immunodeficiency virus 1; assay: Antiviral activity against HIV1 infected in human CEM cells assessed as protection against virus-induced cytopathic effect after 6 days by XTT assay; format: functional, organism-based; conditions: Human immunodeficiency virus 1, CCRF-CEM, 144 h
Summary of the method: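 CEM T4 lymphocytes received serially diluted compounds (DMSO stock diluted 1:100 in medium, 1:200 final dilution), then HIV-1. Incubated 6 days at 37 °C, 5% CO2. Formazan read spectrophotometrically after XTT, with microscopic check for viable cells. EC50 is the concentration giving 50% protection against the HIV cytopathic effect. AZT-treated wells served as positive control.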

Escherichia coli [12] = assay: Antibacterial activity against Escherichia coli MTCC 41 after 12 to 16 hrs by turbidity assay; format: functional; summary of the method: as §1
Human alphaherpesvirus 1 [13] = assay: Antiviral activity against HSV1 infected in african green monkey Vero cells assessed as minimum antiviral concentration after 6 hrs; format: functional; summary of the method: as §2

Row | SMILES | IC50 (CCRF-CEM) [µM] | zone of inhibition (Pseudomonas putida [1]) [mm] | MIC (Staphylococcus aureus [2]) [µg/mL] | MIC (Pseudomonas putida [3]) [µg/mL] | IC50 (Vero) [µM] | Activity (Human alphaherpesvirus 1 [4]) [%] | zone of inhibition (Escherichia coli [5]) [mm] | zone of inhibition (Pseudomonas putida [6]) [mm] | zone of inhibition (Staphylococcus aureus [7]) [mm] | zone of inhibition (Escherichia coli [8]) [mm] | zone of inhibition at 64000 µg/mL (Staphylococcus aureus [9]) [mm] | selectivity ratio [10] | EC50 [11] [µM] | MIC (Escherichia coli [12]) [µg/mL] | MAC (Human alphaherpesvirus 1 [13]) [µM]
1 | Cc1cn([C@H]2C[C@H](N=[N+]=[N-])[C@@H](CO)O2)c(=O)[nH]c1=O [ZIDOVUDINE] | 0.7 |  |  |  |  |  |  |  |  |  |  |  |  |  | 
2 | CSc1nc2sc3c(c2c(=S)[nH]1)CCCCC3 | > 100 | < 1 | 128 (≈ 453 µM) | 128 (≈ 453 µM) | 0.45 | 0 | < 1 | > 3 | > 3 | > 3 | > 2 | > 1 | > 100 | 128 (≈ 453 µM) | 
3 | CC(=O)c1nn(-c2ccc([N+](=O)[O-])cc2)c2nc3sc4c(c3c(=S)n12)CCCC4 |  | > 2 | > 128 | 128 (≈ 301 µM) |  |  | > 3 | > 3 | > 2 | > 3 | > 2 |  |  | 64 (≈ 150 µM) | 
4 | S=c1c2c3c(sc2nc2n(-c4ccccc4)nc(-c4ccccc4)n12)CCCC3 |  | < 1 | 128 (≈ 309 µM) | 128 (≈ 309 µM) |  |  | < 1 | > 3 | > 3 | > 3 | < 1 |  |  | 128 (≈ 309 µM) | 
5 | CCOC(=O)c1nn(-c2ccc(C)cc2)c2nc3sc4c(c3c(=S)n12)CCCC4 |  | < 1 | 128 (≈ 301 µM) | 128 (≈ 301 µM) |  |  | < 1 | > 3 | > 3 | > 3 | > 2 |  |  | 128 (≈ 301 µM) | 
6 | CC(=O)OC[C@H]1O[C@@H](Sc2nc3sc4c(c3c(=S)[nH]2)CCCCC4)[C@@H](OC(C)=O)[C@@H]1OC(C)=O | > 100 | < 1 | > 128 | > 128 | 1.15 | 0 | < 1 | < 1 | < 1 | < 1 | < 1 | > 1 | > 100 | > 128 | 
7 | CC(=O)OC[C@H]1O[C@@H](Sc2nc3sc4c(c3c(=S)[nH]2)CCCCC4)[C@H](OC(C)=O)[C@@H](OC(C)=O)[C@@H]1OC(C)=O |  | > 2 | > 128 | 128 (≈ 214 µM) |  |  | > 2 | > 3 | > 2 | > 2 | > 2 |  |  | > 128 | 
8 | CC(=O)c1nn(-c2ccc(Cl)cc2)c2nc3sc4c(c3c(=S)n12)CCCC4 | > 100 |  |  |  | 0.09 | 0 |  |  |  |  |  | > 1 | > 100 |  | 
9 | OC[C@H]1O[C@@H](Sc2nc3sc4c(c3c(=S)[nH]2)CCCC4)[C@H](O)[C@@H](O)[C@@H]1O | > 100 | < 1 | > 128 | 128 (≈ 307 µM) | 0.61 | 0 | < 1 | > 3 | < 1 | < 1 | < 1 | > 1 | > 100 | > 128 | 
10 | S=c1[nH]c(=S)c2c3c(sc2[nH]1)CCCCC3 | 5.25 | > 2 | > 128 | 128 (≈ 477 µM) | 0.09 | 0 | > 3 | > 3 | > 2 | > 3 | > 2 | > 19.1 | > 100 | 64 (≈ 238 µM) | 
11 | S=c1[nH]c(=S)c2c3c(sc2[nH]1)CCCC3 | 6.5 | < 1 | 128 (≈ 503 µM) | 128 (≈ 503 µM) | 0.07 | 0 | > 3 | > 3 | > 3 | > 3 | < 1 | > 15.4 | > 100 | 64 (≈ 252 µM) | 
12 | OC[C@H]1O[C@@H](Sc2nc3sc4c(c3c(=S)[nH]2)CCCCC4)[C@H](O)[C@@H](O)[C@H]1O | > 100 |  |  |  | 0.38 | 0 |  |  |  |  |  | > 1 | > 100 |  | 
13 | CC(=O)OC[C@H]1O[C@@H](Sc2nc3sc4c(c3c(=S)[nH]2)CCCC4)[C@H](OC(C)=O)[C@@H](OC(C)=O)[C@@H]1OC(C)=O | > 100 | > 2 | > 128 | > 128 | 0.56 | 0 | < 1 | > 2 | < 1 | > 2 | < 1 | > 1 | > 100 | > 128 | 
14 | CC(=O)c1nn(-c2ccc(Cl)cc2)c2nc3sc4c(c3c(=S)n12)CCCCC4 | > 100 |  |  |  | 0.07 | 0 |  |  |  |  |  | > 1 | > 100 |  | 
15 | CC(=O)OC[C@H]1O[C@@H](Sc2nc3sc4c(c3c(=S)[nH]2)CCCC4)[C@@H](OC(C)=O)[C@@H]1OC(C)=O | > 100 | < 1 | 64 (≈ 125 µM) | 128 (≈ 250 µM) | 1.39 | 0 | > 3 | > 3 | > 3 | > 3 | > 3 | > 1 | > 100 | 64 (≈ 125 µM) | 
16 | CC1(C)S[C@@H]2[C@H](NC(=O)[C@H](N)c3ccccc3)C(=O)N2[C@H]1C(=O)O [AMPICILLIN] |  | 0 |  | > 256 |  |  | > 5 | 0 | > 5 | > 5 | > 5 |  |  | 16 (≈ 45.8 µM) | 
17 | OC[C@H]1O[C@@H](Sc2nc3sc4c(c3c(=S)[nH]2)CCCCC4)[C@H](O)[C@@H](O)[C@@H]1O |  | < 1 | > 128 | > 128 |  |  | < 1 | < 1 | < 1 | < 1 | < 1 |  |  | > 128 | 
18 | C[C@@]1(CO)[C@H](O)CC[C@@]2(C)[C@H]1CC[C@H]1C[C@@H]3C[C@@]12CC[C@]3(O)CO [APHIDICOLIN] |  |  |  |  | 0.58 | 100 |  |  |  |  |  |  |  |  | 0.02
19 | CSc1nc2sc3c(c2c(=S)[nH]1)CCCC3 | > 100 | < 1 | 128 (≈ 477 µM) | 128 (≈ 477 µM) | 0.64 | 0 | < 1 | > 3 | > 3 | > 3 | < 1 | > 1 | > 100 | 128 (≈ 477 µM) | 
